Reference: ChEMBL document CHEMBL3259755, “Synthesis, antinociceptive activity and pharmacokinetic profiles of nicorandil and its isomers” (Bioorg Med Chem, 2014)
Calls of active or inactive are those of the source.

Legend:
[1] = system: Mus musculus; experiment: Antinociceptive activity in Swiss mouse assessed as inhibition of formaldehyde-induced nociceptive response in right hind paw at 50 to 150 mg/kg, po administered 5 mins followed by formaldehyde challenge measured for 15 to 30 mins; format: functional, organism-based
Summary of the method: (§1)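 Female Swiss mice received compound p.o. (50, 100 or 150 mg/kg in 0.5% CMC) 5 min before s.c. injection of 0.92% formaldehyde (20 µL) into the right hindpaw. Licking time was recorded at 0–5 min and 15–30 min; n = 9. ANOVA with Newman–Keuls.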

[2] = system: Mus musculus; experiment: Antinociceptive activity in Swiss mouse assessed as inhibition of formaldehyde-induced nociceptive response in right hind paw at 50 to 150 mg/kg, po administered 5 mins followed by formaldehyde challenge measured over 5 mins; format: functional, organism-based; summary of the method: as §1
[3] = system: Plasma; experiment: Drug metabolism in Swiss mouse plasma assessed as nitrite level at 100 mg/kg, po measured after 0.25 to 3 hrs by Griess assay; format: ADME, organism-based; parameters: dose 100 mg/kg, route oral; conditions: in vivo
Summary of the method: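 Female Swiss mice fasted 12 h received vehicle (0.5% CMC, 4 ml/kg) or compound at 100 mg/kg p.o. After ketamine/xylazine anesthesia at 15 min, 1 h and 3 h, blood was taken from the abdominal artery to avoid hemolysis. Heparinized plasma, stored at −70 °C, was mixed 1:1 with Griess reagent for 10 min at room temperature. A540 read against blank plasma; n = 7.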

[4] = Tmax in Swiss mouse at 100 mg/kg, po by LC-MS/MS analysis; format: ADME, organism-based; parameters: dose 100 mg/kg, route oral; conditions: in vivo
Summary of the method: (§2)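 Female Swiss mice (25–30 g), fasted 12 h, given 100 mg/kg p.o. as a suspension in 0.5% CMC (4 mL/kg). Heparinized blood was centrifuged and plasma stored at −70 °C. Plasma was run by LC–MS/MS on a C18 column with methanol/2 mM ammonium acetate + 0.03% formic acid (33:67). Values are mean ± S.E.M.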

[5] = system: Mus musculus; experiment: Antinociceptive activity in Swiss mouse assessed as inhibition of formaldehyde-induced nociceptive response in right hind paw at 100 mg/kg, po administered 1 hr followed by formaldehyde challenge measured over 5 mins; format: functional, organism-based; parameters: dose 100 mg/kg
Summary of the method: (§3)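 Female Swiss mice received vehicle (0.5% CMC, 4 ml/kg) or compound p.o. at 50–150 mg/kg, or at 3–30 mg/kg, 1 h before 20 µL of 0.92% formaldehyde s.c. into the dorsal right hindpaw. Paw-licking time was scored at 0–5 min (first phase) and 15–30 min (second phase). n = 9. Data: mean ± S.E.M., one-way ANOVA with Newman–Keuls.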

[6] = system: Mus musculus; experiment: Antinociceptive activity in Swiss mouse assessed as inhibition of formaldehyde-induced nociceptive response in right hind paw at 100 mg/kg, po administered 1 hr followed by formaldehyde challenge measured for 15 to 30 mins; format: functional, organism-based; parameters: dose 100 mg/kg; summary of the method: as §3
[7] = system: Plasma; experiment: Drug metabolism in Swiss mouse plasma assessed as formation of nicotinamide at 100 mg/kg, po after 10 hrs by LC-MS/MS analysis; format: ADME, organism-based; parameters: dose 100 mg/kg, route oral; conditions: in vivo
Summary of the method: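 Female Swiss mice fasted 12 h received 100 mg/kg p.o. in 0.5% CMC. Six mice per time point were sampled by decapitation from 5 min to 10 h, plus six untreated controls. Heparinized plasma stored at −70 °C. Nicotinamide measured by LC–MS/MS (C18, methanol/ammonium acetate–formic acid mobile phase).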

[8] = Half life in Swiss mouse at 100 mg/kg, po by LC-MS/MS analysis; format: ADME, organism-based; parameters: dose 100 mg/kg, route oral; conditions: in vivo; summary of the method: as §2
[9] = system: Mus musculus; experiment: Toxicity in Swiss mouse assessed as time spent on rotating rod at 150 mg/kg, po administered 1 hr prior to testing (reference value: 120 secs); format: organism-based; parameters: dose 150 mg/kg, route oral; conditions: in vivo
Summary of the method: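 Female Swiss mice were trained on a rota-rod (14 rpm) over 3 days, with a 2 min cut-off. After baseline timing, they were dosed p.o. with vehicle (0.5% CMC, 4 ml/kg), compound at 150 mg/kg, or phenobarbital 40 mg/kg as positive control, and retested 1 h later. n = 9.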

[10] = AUC (0 to infinity) in Swiss mouse at 100 mg/kg, po by LC-MS/MS analysis; format: ADME, organism-based; parameters: time infinity, dose 100 mg/kg, route oral; conditions: plasma; summary of the method: as §2
[11] = system: Mus musculus; experiment: Antinociceptive activity in Swiss mouse assessed as inhibition of formaldehyde-induced nociceptive response in right hind paw at 100 to 150 mg/kg, po administered 1 hr followed by formaldehyde challenge measured 15 to 30 mins; format: functional, organism-based; summary of the method: as §3
[12] = AUC (0 to t) in Swiss mouse at 100 mg/kg, po by LC-MS/MS analysis; format: ADME, organism-based; parameters: dose 100 mg/kg, route oral; conditions: plasma; summary of the method: as §2
[13] = Cmax in Swiss mouse at 100 mg/kg, po by LC-MS/MS analysis; format: ADME, organism-based; parameters: dose 100 mg/kg, route oral; conditions: in vivo; summary of the method: as §2
[14] = system: Mus musculus; experiment: Antinociceptive activity in po dosed Swiss mouse assessed as inhibition of formaldehyde-induced nociceptive response in right hind paw administered 1 hr followed by formaldehyde challenge measured over 5 mins; format: functional, organism-based; summary of the method: as §3
[15] = system: Mus musculus; experiment: Antinociceptive activity in Swiss mouse assessed as inhibition of formaldehyde-induced nociceptive response in right hind paw at 3 to 30 mg/kg, po administered 1 hr followed by formaldehyde challenge; format: functional, organism-based; summary of the method: as §3
[16] = system: Mus musculus; experiment: Toxicity in Swiss mouse assessed as time spent on rotating rod at 40 mg/kg, po administered 1 hr prior to testing (reference value: 119 +/- 1 secs); format: organism-based; parameters: dose 40 mg/kg, route oral; conditions: in vivo
[17] = system: Mus musculus; experiment: Antinociceptive activity in Swiss mouse assessed as inhibition of formaldehyde-induced nociceptive response in right hind paw at 150 mg/kg, po administered 1 hr followed by formaldehyde challenge measured over 5 mins; format: functional, organism-based; parameters: dose 150 mg/kg; summary of the method: as §3
[18] = system: Mus musculus; experiment: Antinociceptive activity in Swiss mouse assessed as inhibition of formaldehyde-induced nociceptive response in right hind paw at 150 mg/kg, po administered 1 hr followed by formaldehyde challenge measured 15 to 30 mins; format: functional, organism-based; parameters: dose 150 mg/kg; summary of the method: as §3

Row | SMILES | inhibition [1] | inhibition [2] | Drug metabolism [3] | Tmax [4] [min] | inhibition [5] | inhibition [6] | Drug metabolism [7] | half-life [8] [min] | Time [9] [s] | AUC(0-inf) [10] [µg·h/mL] | inhibition [11] | AUC(0-t) [12] [µg·h/mL] | Cmax [13] [ng/mL] | inhibition [14] | inhibition [15] | Time [16] [s] | inhibition [17] | inhibition [18]
1 | O=C(NCCO)c1ccccn1 | inactive | inactive | – | – | – | – | – | – | – | – | – | – | – | – | – | – | – | –
2 | O=C(NCCO[N+](=O)[O-])c1ccncc1 | – | – | metabolite_detected | 52.8 | Active | Active | metabolite_detected | 45.6 | 120 | 160 | Active | 160 | 49400 | – | – | – | – | –
3 | O=C(NCCO[N+](=O)[O-])c1cccnc1 [NICORANDIL] | – | – | metabolite_detected | 40.2 | Active | Active | metabolite_detected | 90 | 120 | 123 | Active | 121 | 42600 | Dose-dependent effect | inactive | – | – | –
4 | O=C(NCCO)c1cccnc1 | inactive | inactive | – | – | – | – | – | – | – | – | – | – | – | – | – | – | – | –
5 | CCC1(c2ccccc2)C(=O)NC(=O)NC1=O [PHENOBARBITAL] | – | – | – | – | – | – | – | – | – | – | – | – | – | – | – | 26 | – | –
6 | O=C(NCCO)c1ccncc1 | inactive | inactive | – | – | – | – | – | – | – | – | – | – | – | – | – | – | – | –
7 | O=C(NCCO[N+](=O)[O-])c1ccccn1 | inactive | inactive | metabolite_notdetected | 6.6 | Active | Active | metabolite_detected | 66 | 120 | 10.1 | – | 10.1 | 30800 | – | – | – | Active | Active
